From ChEMBL document CHEMBL4354820, “Optimizing Targeted Inhibitors of P-Glycoprotein Using Computational and Structure-Guided Approaches” (J Med Chem, 2019)
pKd: −log10 of the molar value.

The compounds below were run against T1, P-glycoprotein (ABCB1, mouse MDR3) ATPase (Mus musculus, UniProt P21447) (assay: Inhibition of verampil-stimulated ATPase hydrolysis in recombinant mouse MDR3 expressed in Pichia pastoris measured after 30 mins in presence of NADH by coupled enzyme assay (reference value: 100 +/- 8 %)). Conditions: recombinant mouse MDR3 (P-gp) expressed in Pichia pastoris; call rule not given here.
T1 sequence (P21447 whole entry): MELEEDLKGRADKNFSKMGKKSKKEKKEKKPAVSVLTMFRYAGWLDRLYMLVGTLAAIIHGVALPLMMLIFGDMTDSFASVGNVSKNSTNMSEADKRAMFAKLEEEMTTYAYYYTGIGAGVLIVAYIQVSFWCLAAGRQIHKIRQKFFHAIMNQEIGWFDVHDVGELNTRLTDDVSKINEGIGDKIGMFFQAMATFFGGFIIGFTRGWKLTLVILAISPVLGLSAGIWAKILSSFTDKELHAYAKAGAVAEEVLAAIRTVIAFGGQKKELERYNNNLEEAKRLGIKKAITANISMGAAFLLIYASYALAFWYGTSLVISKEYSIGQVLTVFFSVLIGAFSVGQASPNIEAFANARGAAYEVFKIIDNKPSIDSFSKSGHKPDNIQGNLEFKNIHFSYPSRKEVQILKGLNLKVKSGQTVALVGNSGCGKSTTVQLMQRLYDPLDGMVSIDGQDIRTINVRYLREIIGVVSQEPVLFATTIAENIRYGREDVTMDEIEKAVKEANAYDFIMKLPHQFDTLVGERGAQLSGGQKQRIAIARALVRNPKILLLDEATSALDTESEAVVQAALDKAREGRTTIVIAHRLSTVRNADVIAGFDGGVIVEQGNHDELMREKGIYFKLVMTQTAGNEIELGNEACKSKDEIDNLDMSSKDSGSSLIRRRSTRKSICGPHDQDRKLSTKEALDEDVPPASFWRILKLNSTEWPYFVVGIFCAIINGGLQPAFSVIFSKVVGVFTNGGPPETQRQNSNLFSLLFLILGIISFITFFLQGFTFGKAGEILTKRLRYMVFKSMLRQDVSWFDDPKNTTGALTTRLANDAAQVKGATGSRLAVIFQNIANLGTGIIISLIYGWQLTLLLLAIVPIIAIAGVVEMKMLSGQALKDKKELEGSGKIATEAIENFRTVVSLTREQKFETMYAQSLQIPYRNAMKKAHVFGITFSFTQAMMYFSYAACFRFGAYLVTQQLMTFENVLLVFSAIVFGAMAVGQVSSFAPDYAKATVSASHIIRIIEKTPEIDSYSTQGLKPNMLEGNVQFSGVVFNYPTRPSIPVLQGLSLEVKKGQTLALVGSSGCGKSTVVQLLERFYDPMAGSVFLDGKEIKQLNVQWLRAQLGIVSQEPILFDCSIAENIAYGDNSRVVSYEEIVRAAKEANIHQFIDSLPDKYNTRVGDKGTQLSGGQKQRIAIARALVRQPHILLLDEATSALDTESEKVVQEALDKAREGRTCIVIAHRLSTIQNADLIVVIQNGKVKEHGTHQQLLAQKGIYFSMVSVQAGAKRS
Design: scale not given: the % may be the effect or the level left
With `Cc1cc(C)c(-c2cc(NC(=O)CSc3nnc4c(n3)[nH]c3ccccc34)n(-c3ccccc3)n2)cc1C` the Activity at 0.5 h was 68%.
`Cc1cc(C)c(-c2cc(NC(=O)CSc3cccc(NC(=O)c4cncc(Br)c4)c3)n(-c3ccccc3)n2)cc1C` was tested, and the Activity at 0.5 h was 62%.

These compounds were tested against P-glycoprotein 1 Abcb1a (Mus musculus) (assay: Inhibition of spin-labelled adenine nucleotide interaction with mouse MDR3 P-gp expressed in Escherichia coli BL21 (DE3) assessed as apparent dissociation constant by ESR analysis (reference value: 36.5 +/- 3.6 uM)). Conditions: not given.
`Cc1cc(C)c(-c2cc(NC(=O)CSc3nnc4c(n3)[nH]c3ccccc34)n(-c3ccccc3)n2)cc1C` was tested, and the pKd was 4.62.
`Cc1cc(C)c(-c2cc(NC(=O)CSc3cccc(NC(=O)c4cncc(Br)c4)c3)n(-c3ccccc3)n2)cc1C` showed a pKd of 4.64.

What follows are compounds tested against T2, P-glycoprotein (ABCB1, MDR1) ATPase (Homo sapiens, UniProt P08183) (assay: Inhibition of verampil-stimulated ATPase hydrolysis in recombinant human MDR1 expressed in Pichia pastoris measured after 30 mins in presence of NADH by coupled enzyme assay (reference value: 100 +/- 6 %)). Conditions: recombinant human MDR1 (P-gp) expressed in Pichia pastoris.
T2 sequence (P08183 whole entry): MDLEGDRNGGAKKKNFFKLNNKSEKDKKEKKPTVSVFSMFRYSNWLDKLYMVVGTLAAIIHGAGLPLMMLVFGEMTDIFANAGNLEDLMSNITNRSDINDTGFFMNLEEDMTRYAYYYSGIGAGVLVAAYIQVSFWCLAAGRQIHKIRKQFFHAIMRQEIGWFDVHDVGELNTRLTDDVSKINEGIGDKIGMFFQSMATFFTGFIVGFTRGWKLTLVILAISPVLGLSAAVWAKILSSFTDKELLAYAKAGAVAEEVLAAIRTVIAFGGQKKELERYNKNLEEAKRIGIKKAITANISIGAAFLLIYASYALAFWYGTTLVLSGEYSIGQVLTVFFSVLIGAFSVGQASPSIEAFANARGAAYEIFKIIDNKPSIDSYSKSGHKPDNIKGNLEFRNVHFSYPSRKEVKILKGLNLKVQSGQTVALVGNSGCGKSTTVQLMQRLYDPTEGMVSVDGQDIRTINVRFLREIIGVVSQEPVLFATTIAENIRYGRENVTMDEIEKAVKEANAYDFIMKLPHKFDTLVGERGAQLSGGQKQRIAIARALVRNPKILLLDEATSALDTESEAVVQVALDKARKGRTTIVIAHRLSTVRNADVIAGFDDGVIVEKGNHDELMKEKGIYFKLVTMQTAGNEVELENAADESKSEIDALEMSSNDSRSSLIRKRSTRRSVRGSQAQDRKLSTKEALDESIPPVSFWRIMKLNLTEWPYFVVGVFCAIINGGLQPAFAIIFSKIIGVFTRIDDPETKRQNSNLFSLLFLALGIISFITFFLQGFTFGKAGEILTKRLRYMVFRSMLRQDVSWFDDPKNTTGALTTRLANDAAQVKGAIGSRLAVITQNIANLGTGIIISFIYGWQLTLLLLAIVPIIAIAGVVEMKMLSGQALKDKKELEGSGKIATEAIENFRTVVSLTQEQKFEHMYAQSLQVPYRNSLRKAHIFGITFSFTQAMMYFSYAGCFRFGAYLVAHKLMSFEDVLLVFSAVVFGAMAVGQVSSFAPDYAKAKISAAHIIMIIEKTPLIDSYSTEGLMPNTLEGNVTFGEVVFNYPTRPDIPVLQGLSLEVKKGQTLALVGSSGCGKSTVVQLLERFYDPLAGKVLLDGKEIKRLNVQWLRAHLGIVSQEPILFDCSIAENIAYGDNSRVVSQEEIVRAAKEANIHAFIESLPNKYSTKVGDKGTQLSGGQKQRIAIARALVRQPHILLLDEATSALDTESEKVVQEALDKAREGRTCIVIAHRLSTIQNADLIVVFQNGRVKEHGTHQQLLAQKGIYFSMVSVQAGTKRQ
Design: scale not given: the % may be the effect or the level left
For `Cc1cc(C)c(-c2cc(NC(=O)CSc3nnc4c(n3)[nH]c3ccccc34)n(-c3ccccc3)n2)cc1C`, the Activity at 0.5 h was 66%.
`Cc1cc(C)c(-c2cc(NC(=O)CSc3cccc(NC(=O)c4cncc(Br)c4)c3)n(-c3ccccc3)n2)cc1C` showed an Activity at 0.5 h of 27%.

What follows are compounds tested against T3, ATP-dependent translocase ABCB1 (Homo sapiens, UniProt P08183) (assay: Reversal of P-gp mediated multidrug resistance in human DU145-TxR cells overexpressing P-gp assessed as potentiation of paclitaxel-induced cytotoxicity by measuring fold reduction paclitaxel IC50 at 10 uM after 48 hrs by MTT assay relative to paclitaxel alone). Conditions: not given.
T3 sequence (P08183 whole entry): as above
Type: cell-based
In short: (§1)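 DU145TXR cells seeded at 3000 per well, 24 h later treated 48 h with paclitaxel alone or with 3, 5, 7 or 10 μM inhibitor in complete medium (DMSO vehicle). MTT 4 h, formazan dissolved in DMSO, A570 read, background subtracted, viability relative to DMSO. IC50 by four-parameter nonlinear fit; eight replicates, at least two experiments. Fold values compare paclitaxel alone or with parent inhibitor.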
`Cc1cc(C)c(-c2cc(NC(=O)CSc3nnc4c(n3)[nH]c3ccccc34)n(-c3ccccc3)n2)cc1C` was tested, and the “fold change (FC)” value was 125.
`Cc1cc(C)c(-c2cc(NC(=O)CSc3cccc(NC(=O)c4cncc(Br)c4)c3)n(-c3ccccc3)n2)cc1C` was tested, and the “fold change (FC)” value was 353.

These compounds were tested against T3, ATP-dependent translocase ABCB1 (assay: Reversal of P-gp mediated multidrug resistance in human DU145-TxR cells overexpressing P-gp assessed as potentiation of paclitaxel-induced cytotoxicity by measuring fold reduction paclitaxel IC50 at 7 uM after 48 hrs by MTT assay relative to parent compound). Conditions: not given.
Type: cell-based
In short: as §1
For `Cc1cc(C)c(-c2cc(NC(=O)CSc3nnc4c(n3)[nH]c3ccccc34)n(-c3ccccc3)n2)cc1C`, the “fold change (FC)” value was 3.4.
`Cc1cc(C)c(-c2cc(NC(=O)CSc3cccc(NC(=O)c4cncc(Br)c4)c3)n(-c3ccccc3)n2)cc1C` was tested, and the “fold change (FC)” value was 6.6.

What follows are compounds tested against T1, P-glycoprotein (ABCB1, mouse MDR3) ATPase (assay: Effect on basal ATPase hydrolysis of recombinant mouse MDR3 expressed in Pichia pastoris measured after 30 mins in presence of NADH by coupled enzyme assay (reference value: 100 +/- 7 %)). Conditions: recombinant mouse MDR3 (P-gp) expressed in Pichia pastoris, read-out: Activity.
Design: scale not given: the % may be the effect or the level left
`Cc1cc(C)c(-c2cc(NC(=O)CSc3nnc4c(n3)[nH]c3ccccc34)n(-c3ccccc3)n2)cc1C` was tested, and the Activity at 0.5 h was 101%.

The compounds below were run against T3, ATP-dependent translocase ABCB1 (assay: Ratio of inhibition of P-gp overexpressed in human DU145-TxR cells assessed as increase in intracellular compound accumulation after 2.5 hrs in presence of tariquidar by LC-MS/MS analysis to Inhibition of P-gp overexpressed in human DU145-TxR cells assessed as decrease in intracellular compound accumulation after 2.5 hrs in absence of tariquidar by LC-MS/MS analysis). Conditions: not given.
Type: cell-based
In short: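 P-gp-overexpressing DU145TXR cells exposed to test compounds with or without tariquidar. Intracellular compound measured by LC–MS/MS, with daunorubicin as a transported-substrate control. Ratio is accumulation with tariquidar divided by accumulation without.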
In the case of `Cc1cc(C)c(-c2cc(NC(=O)CSc3nnc4c(n3)[nH]c3ccccc34)n(-c3ccccc3)n2)cc1C`, the Ratio was 1.
Compound `Cc1cc(C)c(-c2cc(NC(=O)CSc3cccc(NC(=O)c4cncc(Br)c4)c3)n(-c3ccccc3)n2)cc1C` has a Ratio of 1.1.

Each compound was assayed against T1, P-glycoprotein (ABCB1, mouse MDR3) ATPase (assay: Stimulation of basal ATPase hydrolysis in recombinant mouse MDR3 expressed in Pichia pastoris measured after 30 mins in presence of NADH by coupled enzyme assay (reference value: 100 +/- 7 %)). Conditions: recombinant mouse MDR3 (P-gp) expressed in Pichia pastoris, read-out: Activity.
Design: scale not given: the % may be the effect or the level left
In the case of `Cc1cc(C)c(-c2cc(NC(=O)CSc3cccc(NC(=O)c4cncc(Br)c4)c3)n(-c3ccccc3)n2)cc1C`, the Activity at 0.5 h was 150%.

These compounds were tested against T3, ATP-dependent translocase ABCB1 (assay: Inhibition of P-gp overexpressed in human DU145-TxR cells assessed as increase in cellular accumulation of calcein AM at 2 uM preincubated for 6 hrs followed by calcein AM addition by fluorescence imaging analysis). Conditions: not given.
Type: cell-based
In short: (§2)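 Confluent DU145TXR monolayers in phenol red-free RPMI 1640 given 2 μM inhibitor (DMSO vehicle) and 1 μg mL−1 calcein AM, either added together or after a 6 h inhibitor-only preincubation at 37 °C. Calcein fluorescence (ex 485 / em 535 nm) read over 60 min at 20 min intervals. Six replicates, at least two independent experiments.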
With `Cc1cc(C)c(-c2cc(NC(=O)CSc3nnc4c(n3)[nH]c3ccccc34)n(-c3ccccc3)n2)cc1C` the “inhibition (INH)” value was “Active”.
In the case of `Cc1cc(C)c(-c2cc(NC(=O)CSc3cccc(NC(=O)c4cncc(Br)c4)c3)n(-c3ccccc3)n2)cc1C`, the “inhibition (INH)” value was “Active”.

What follows are compounds tested against T3, ATP-dependent translocase ABCB1 (assay: Reversal of P-gp mediated multidrug resistance in human DU145-TxR cells overexpressing P-gp assessed as potentiation of paclitaxel-induced cytotoxicity by measuring fold reduction paclitaxel IC50 at 10 uM after 48 hrs by MTT assay relative to parent compound). Conditions: not given.
Type: cell-based
In short: as §1
With `Cc1cc(C)c(-c2cc(NC(=O)CSc3nnc4c(n3)[nH]c3ccccc34)n(-c3ccccc3)n2)cc1C` the “fold change (FC)” value was 3.4.
`Cc1cc(C)c(-c2cc(NC(=O)CSc3cccc(NC(=O)c4cncc(Br)c4)c3)n(-c3ccccc3)n2)cc1C` was tested, and the “fold change (FC)” value was 3.5.

What follows are compounds tested against T3, ATP-dependent translocase ABCB1 (assay: Reversal of P-gp mediated multidrug resistance in human DU145-TxR cells overexpressing P-gp assessed as potentiation of paclitaxel-induced cytotoxicity by measuring fold reduction paclitaxel IC50 at 3 uM after 48 hrs by MTT assay relative to paclitaxel alone). Conditions: not given.
Type: cell-based
In short: as §1
For `Cc1cc(C)c(-c2cc(NC(=O)CSc3nnc4c(n3)[nH]c3ccccc34)n(-c3ccccc3)n2)cc1C`, the “fold change (FC)” value was 5.
`Cc1cc(C)c(-c2cc(NC(=O)CSc3cccc(NC(=O)c4cncc(Br)c4)c3)n(-c3ccccc3)n2)cc1C` was tested, and the “fold change (FC)” value was 38.

The compounds below were run against T2, P-glycoprotein (ABCB1, MDR1) ATPase (assay: Basal ATPase hydrolysis in recombinant human MDR1 expressed in Pichia pastoris measured after 30 mins in presence of NADH by coupled enzyme assay (reference value: 100 +/- 5 %)). Conditions: recombinant human MDR1 (P-gp) expressed in Pichia pastoris.
Design: scale not given: the % may be the effect or the level left
Work on `Cc1cc(C)c(-c2cc(NC(=O)CSc3cccc(NC(=O)c4cncc(Br)c4)c3)n(-c3ccccc3)n2)cc1C` yielded an Activity at 0.5 h of 72%.

What follows are compounds tested against T3, ATP-dependent translocase ABCB1 (assay: Reversal of P-gp mediated multidrug resistance in human DU145-TxR cells overexpressing P-gp assessed as potentiation of paclitaxel-induced cytotoxicity by measuring fold reduction paclitaxel IC50 at 5 uM after 48 hrs by MTT assay relative to paclitaxel alone). Conditions: not given.
Type: cell-based
In short: as §1
For `Cc1cc(C)c(-c2cc(NC(=O)CSc3nnc4c(n3)[nH]c3ccccc34)n(-c3ccccc3)n2)cc1C`, the “fold change (FC)” value was 101.
`Cc1cc(C)c(-c2cc(NC(=O)CSc3cccc(NC(=O)c4cncc(Br)c4)c3)n(-c3ccccc3)n2)cc1C` was tested, and the “fold change (FC)” value was 106.

Each compound was assayed against T2, P-glycoprotein (ABCB1, MDR1) ATPase (assay: Effect on basal ATPase hydrolysis of recombinant human MDR1 expressed in Pichia pastoris measured after 30 mins in presence of NADH by coupled enzyme assay (reference value: 100 +/- 5 %)). Conditions: recombinant human MDR1 (P-gp) expressed in Pichia pastoris, read-out: Activity.
Design: scale not given: the % may be the effect or the level left
`Cc1cc(C)c(-c2cc(NC(=O)CSc3nnc4c(n3)[nH]c3ccccc34)n(-c3ccccc3)n2)cc1C` showed an Activity at 0.5 h of 87%.

What follows are compounds tested against T3, ATP-dependent translocase ABCB1 (assay: Reversal of P-gp mediated multidrug resistance in human DU145-TxR cells overexpressing P-gp assessed as potentiation of paclitaxel-induced cytotoxicity by measuring fold reduction paclitaxel IC50 at 7 uM after 48 hrs by MTT assay relative to paclitaxel alone). Conditions: not given.
Type: cell-based
In short: as §1
With `Cc1cc(C)c(-c2cc(NC(=O)CSc3nnc4c(n3)[nH]c3ccccc34)n(-c3ccccc3)n2)cc1C` the “fold change (FC)” value was 125.
`Cc1cc(C)c(-c2cc(NC(=O)CSc3cccc(NC(=O)c4cncc(Br)c4)c3)n(-c3ccccc3)n2)cc1C` was tested, and the “fold change (FC)” value was 236.

These compounds were tested against T3, ATP-dependent translocase ABCB1 (assay: Reversal of P-gp mediated multidrug resistance in human DU145-TxR cells overexpressing P-gp assessed as potentiation of paclitaxel-induced cytotoxicity by measuring fold reduction paclitaxel IC50 at 5 uM after 48 hrs by MTT assay relative to parent compound). Conditions: not given.
Type: cell-based
In short: as §1
`Cc1cc(C)c(-c2cc(NC(=O)CSc3nnc4c(n3)[nH]c3ccccc34)n(-c3ccccc3)n2)cc1C` was tested, and the “fold change (FC)” value was 9.2.
In the case of `Cc1cc(C)c(-c2cc(NC(=O)CSc3cccc(NC(=O)c4cncc(Br)c4)c3)n(-c3ccccc3)n2)cc1C`, the “fold change (FC)” value was 9.7.

What follows are compounds tested against T3, ATP-dependent translocase ABCB1 (assay: Reversal of P-gp mediated multidrug resistance in human DU145-TxR cells overexpressing P-gp assessed as potentiation of paclitaxel-induced cytotoxicity by measuring fold reduction paclitaxel IC50 at 3 uM after 48 hrs by MTT assay relative to parent compound). Conditions: not given.
Type: cell-based
In short: as §1
In the case of `Cc1cc(C)c(-c2cc(NC(=O)CSc3nnc4c(n3)[nH]c3ccccc34)n(-c3ccccc3)n2)cc1C`, the “fold change (FC)” value was 1.5.
With `Cc1cc(C)c(-c2cc(NC(=O)CSc3cccc(NC(=O)c4cncc(Br)c4)c3)n(-c3ccccc3)n2)cc1C` the “fold change (FC)” value was 11.

The compounds below were run on P-glycoprotein 1 Abcb1a (Mus musculus) (assay: Inhibition of 2',3'-(2,2,5,5,-tetramethyl-3-pyrroline-l-oxyl-3-carboxylic acid ester)ATP interaction with mouse MDR3 P-gp expressed in Escherichia coli BL21 (DE3) assessed as reduction in ATP binding from 2 to 1 of nucleotide to mol of protein by ESR analysis (reference value: 1.8 +/- 0.1)). Conditions: not given.
Compound `Cc1cc(C)c(-c2cc(NC(=O)CSc3nnc4c(n3)[nH]c3ccccc34)n(-c3ccccc3)n2)cc1C` has an Activity of 1.8.
Work on `Cc1cc(C)c(-c2cc(NC(=O)CSc3cccc(NC(=O)c4cncc(Br)c4)c3)n(-c3ccccc3)n2)cc1C` yielded an Activity of 1.7.

These compounds were tested against T3, ATP-dependent translocase ABCB1 (assay: Inhibition of P-gp overexpressed in human DU145-TxR cells assessed as increase in cellular accumulation of calcein AM at 2 uM pretreated followed by calcein AM addition by fluorescence imaging analysis). Conditions: not given.
Type: cell-based
In short: as §2
For `Cc1cc(C)c(-c2cc(NC(=O)CSc3nnc4c(n3)[nH]c3ccccc34)n(-c3ccccc3)n2)cc1C`, the “inhibition (INH)” value was “Active”.
With `Cc1cc(C)c(-c2cc(NC(=O)CSc3cccc(NC(=O)c4cncc(Br)c4)c3)n(-c3ccccc3)n2)cc1C` the “inhibition (INH)” value was “Active”.
